Source: ChEMBL document CHEMBL4130632, “Targeting Myeloid Differentiation Using Potent 2-Hydroxypyrazolo[1,5- a]pyridine Scaffold-Based Human Dihydroorotate Dehydrogenase Inhibitors” (J Med Chem, 2018)

Key:
[1] = target: Dihydroorotate dehydrogenase (quinone), mitochondrial (Homo sapiens, UniProt Q02127); assay: Inhibition of recombinant N-terminal GST-tagged human DHODH (31 to 395 residues) expressed in Escherichia coli BL21(DE3) assessed as inhibition of DCIP reduction using dihydroorotate as substrate preincubated for 5 mins followed by substrate addition measured after 5 mins
PBMC [2] = assay: Immunosuppressive activity against human PBMC assessed as inhibition of PHA-stimulated cell proliferation preincubated for 2 hrs followed by PHA stimulation for 72 hrs by Hoechst 33258 dye-based fluorescence assay; assay type: functional
Jurkat [3] = assay: Antiproliferative activity against human Jurkat T cells assessed as DNA content after 72 hrs by Hoechst 33258 dye-based fluorescence assay; assay type: functional, cell-based
[4] = Stability of the compound in human serum assessed as compound remaining at 37 degC after 24 hrs by RP-HPLC analysis; assay type: ADME, cell-free; conditions: read-out: Stability
Outline: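 Compound from DMSO stock added to human male AB serum (2% cosolvent) and shaken at 37 °C. Samples taken at 0–24 h were deproteinized with 0.1% TFA in acetonitrile, centrifuged and filtered. Analyzed by C18 RP-HPLC (acetonitrile/water 70/30, 0.1% TFA). Value is % unmodified parent at 24 h.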

THP-1 = assay: Induction of myeloid differentiation in human THP1 cells assessed as increase in CD14 expression level at 0.1 to 1 uM up to 4 days by propidium iodide staining-based flow cytometry
Jurkat [5] = assay: Antiproliferative activity against human Jurkat T cells assessed as DNA content after 72 hrs in presence of exogenous uridine by Hoechst 33258 dye-based fluorescence assay; assay type: functional, cell-based
U-937 = assay: Induction of myeloid differentiation in human U937 cells assessed as increase in CD11b expression level at 0.1 to 1 uM up to 4 days by propidium iodide staining-based flow cytometry; assay type: functional
Outline: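 Cells plated at 1 × 10^4 with inhibitor 0.1–10 μM. Differentiation was followed daily by flow cytometry, to day 4 for U937 and day 5 for THP1. Markers were PE-CD11b for U937 and FITC-CD14 for THP1, stained 45 min at 4 °C in PBS/2% BSA/1 mM EDTA. Propidium iodide excluded dead cells. Uridine-rescue (100 μM) samples were read at day 3.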

PBMC [6] = assay: Immunosuppressive activity against human PBMC assessed as inhibition of PHA-stimulated cell proliferation preincubated for 2 hrs followed by PHA stimulation for 72 hrs in presence of exogenous uridine by Hoechst 33258 dye-based fluorescence assay; assay type: functional
Jurkat [7] = assay: Cytotoxicity against human Jurkat T cells assessed as compound concentration required to induce =>30% cell death after 72 hrs by CellTox green assay; assay type: cell-based
Outline: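 Jurkat T cells (complete X-VIVO 15, 10% FBS, 37 °C, 5% CO2; passages 5–10, mycoplasma-tested), 5 × 10^3/well. Cells exposed to 0.001–100 μM compound or DMSO vehicle for 72 h. Cell death read by CellTox Green. Value is the concentration giving significant (≥30%) cytotoxicity, mean ± SE of three independent experiments.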

Sequence of Dihydroorotate dehydrogenase (quinone), mitochondrial (Q02127 whole entry, the tested form may be a part): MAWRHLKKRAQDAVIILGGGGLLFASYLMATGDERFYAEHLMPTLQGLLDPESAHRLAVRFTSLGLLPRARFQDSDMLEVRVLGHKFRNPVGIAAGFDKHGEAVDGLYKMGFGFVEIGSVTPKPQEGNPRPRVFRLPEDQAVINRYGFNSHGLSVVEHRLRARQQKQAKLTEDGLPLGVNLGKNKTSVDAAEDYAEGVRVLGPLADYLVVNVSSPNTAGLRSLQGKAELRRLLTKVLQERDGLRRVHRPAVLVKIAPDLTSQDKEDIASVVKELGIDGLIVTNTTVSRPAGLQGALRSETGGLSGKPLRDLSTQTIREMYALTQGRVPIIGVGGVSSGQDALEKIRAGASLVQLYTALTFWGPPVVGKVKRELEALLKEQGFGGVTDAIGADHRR

SMILES: Cn1nc(O)c(C(=O)Nc2c(F)c(F)c(-c3ccccc3)c(F)c2F)n1
- IC50 [1]: 0.045 µM

SMILES: Cn1c(=O)c(C(=O)Nc2c(F)c(F)c(-c3ccccc3)c(F)c2F)c2ccccn21
- IC50 [1]: > 5 µM

SMILES: Cc1c(-c2ccc(-c3ccccc3F)cc2)nc2ccc(F)cc2c1C(=O)O [BREQUINAR]
- IC50 (PBMC [2]): 3.74 µM
- IC50 (Jurkat [3]): 0.91 µM
- remaining at 24 h [4]: 98%
- %max (THP-1): 40%
- IC50 (Jurkat [5]): 94.2 µM
- %max (U-937): 40%
- IC50 (PBMC [6]): 59.6 µM

SMILES: C/C(O)=C(\C#N)C(=O)Nc1ccc(C(F)(F)F)cc1 [TERIFLUNOMIDE]
- Activity (Jurkat [7]): 53 µM
